Published values of several laboratories.
Lines come from different studies, so protocols differ.
ALK: ALK tyrosine kinase receptor (ALK, Homo sapiens, UniProt Q9UM73)
ALK C1156Y: ALK tyrosine kinase receptor (ALK, Homo sapiens, UniProt Q9UM73, C1156Y)
ALK L1196M: ALK tyrosine kinase receptor (ALK, Homo sapiens, UniProt Q9UM73, L1196M)

For CCCOc1ccc(OC)c(F)c1C(=O)c1ccc(C(=O)N[C@@H]2CNC[C@H]2NC(=O)c2ccc3[nH]ncc3c2)cc1, the remaining activity was 47% (ALK; enzyme activity; inhibitor; 10 µM).
For Nc1cnc(N2CCc3cc(S(=O)(=O)Nc4c(F)cc(Cl)cc4F)cc(N4CCCC4=O)c32)nc1, the remaining binding was 100% (ALK C1156Y; cell-free assay; competition with immobilised ligand; 1 µM).
For CNC(=O)c1cc(Oc2ccc(NC(=O)Nc3ccc(Cl)c(C(F)(F)F)c3)cc2)ccn1, the inhibition was -16% (ALK; enzyme activity; inhibitor; 0.3 µM).
With CC/C(=N\NC(=O)NCc1cccc(O)c1)c1ccc(O)c(C)c1O the inhibition was -1.5% (ALK tyrosine kinase receptor (ALK, Homo sapiens, UniProt Q9UM73, G1202R); enzyme activity; inhibitor; 0.1 µM).
Cc1ccc(NC(=O)c2ccc(C)c(C(F)(F)F)c2)cc1C#Cc1nn(C2CCC(O)CC2)c2ncnc(N)c12 (centres unmarked) has a remaining signal of 92% (ALK; cell-free assay; 10 µM).
With CN([C@@H]1CCc2c(CC(=O)O)c3cc(S(C)(=O)=O)ccc3n2C1)S(=O)(=O)c1ccc(F)cc1 the remaining binding was 72% (ALK C1156Y; cell-free assay; competition with immobilised ligand; 1 µM).
With CCCS(=O)(=O)Nc1ccc(F)c(C(=O)c2c[nH]c3ncc(-c4ccc(Cl)cc4)cc23)c1F the inhibition was under 10% (ALK; enzyme activity; inhibitor; 1 µM).
For Cc1sc(C(=O)NC2COC2)cc1-n1cc(NC(=O)Nc2c(F)cccc2Cl)cn1, the remaining activity was 100% (ALK; enzyme activity; inhibitor; 10 µM).
For N#CCCc1ccc2c(c1)-c1[nH]c3ccc([N+](=O)[O-])cc3c1CC(=O)N2, the remaining signal was 78.8% (ALK; cell-free assay; 0.5 µM).
For COc1cc2ncnc(Nc3ccc(Oc4ccccc4)c(C)c3C)c2cc1OC, the inhibition was -3% (ALK; enzyme activity; inhibitor; 1 µM).
With F[C@@H]1CCN(c2nccc(-c3cnn4ncccc34)n2)C1 the remaining binding was 100% (ALK L1196M; binding; 1 µM).
For CCCOc1ccc([C@@H]2[C@@H](C(=O)O)[C@H](c3ccc4c(c3)OCO4)CN2CC(=O)Nc2c(CC)cccc2CC)cc1, the remaining binding was 78% (ALK L1196M; cell-free assay; competition with immobilised ligand; 1 µM).
N[C@@H]1CCN(c2nccc(-c3cnn4ncccc34)n2)C1 gave a remaining binding of 65% (ALK C1156Y; binding; 1 µM).
With Cc1[nH]c(/C=C2\C(=O)Nc3ccc(F)cc32)c(C)c1C(=O)N[C@H]1CCN(C(=O)N(C)C)C1 the remaining activity was 109% (ALK; enzyme activity; inhibitor; 0.1 µM).
For Cc1cc(NC(=O)c2cccc3cc(-c4cccc5[nH]nc(N)c45)ccc23)ccc1F, the activity vs control was 140% (ALK; enzyme activity; inhibitor; 0.1 µM).
The remaining binding of CNCc1ccccc1-c1csc([C@H](C)Nc2nc(C)nc3cc(OC)c(OC)cc23)c1 is reported as 100% (ALK C1156Y; cell-free assay; competition with immobilised ligand; 1 µM).
CN(C)c1ncc(F)c(-c2cnn3ncccc23)n1 gave a remaining binding of 90% (ALK; binding; 1 µM).
O=C(NCc1ncc(C(F)(F)F)cc1Cl)c1ccc2c(c1)C1(CCS(=O)(=O)CC1)[C@H](C1CC1)N2S(=O)(=O)c1ccc(F)cc1 has a remaining binding of 98% (ALK; cell-free assay; competition with immobilised ligand; 1 µM).
For CC(C)(O)[C@H]1CC[C@H](Nc2ccc3ncc(-c4cccc(C(F)(F)F)c4)n3n2)CC1, the remaining activity was 57% (ALK; enzyme activity; inhibitor; 1 µM).
The remaining binding of N#Cc1ccc(Nc2ccc3[nH]c(=O)[nH]c3c2)c(Cl)c1 is reported as 100% (ALK; cell-free assay; competition with immobilised ligand; 1 µM).
For c1cnn2ncc(-c3ccnc(N4CCC45COC5)n3)c2c1, the remaining binding was 40% (ALK L1196M; binding; 1 µM).
For N#CC1(c2ccccn2)CCN(Cc2cc(C(=O)N3CCCC3)c(=O)n3ccccc23)CC1, the remaining binding was 100% (ALK; cell-free assay; competition with immobilised ligand; 1 µM).
Nc1ncnc2occ(-c3ccc(NC(=O)Nc4cc(C(F)(F)F)ccc4F)cc3)c12 gave a remaining signal of 0.3% (ALK; cell-free assay; 20 µM).
